High-throughput results as filed in PubChem.
N-glyco inh – increase of ERlucT glycosylation luciferase signal, primary screen, N-linked glycosylation inhibitor project, D54 ERlucT cells, luminescence, set 2. reporter increase, % at 12.5 µM. D54 ERlucT glycosylation luciferase reporter, 24 h; percent of 100 nM tunicamycin response. 0.23% of 360,000 active;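 active = mean luciferase reporter signal, scaled so untreated is 0 and the glycosylation-blocking control 100, at or above a set limit in every replicate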;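 note: luciferase carries N-glycosylation sites so blocking glycosylation raises the light; 0% = median of neutral control wells and 100% = median of 100 nM tunicamycin wells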
RAD52 inh – RAD52 DNA annealing inhibitors, primary screen, biochemical, FRET, single point, set 2. AID 651710, 2012. recombinant RAD52 DNA annealing, FRET fluorescence. inhibition, % at 18.7 µM. 0.46% of 360,000 active;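 active = every replicate showing at least 50% inhibition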
Target sequence (P43351 whole entry, looked up): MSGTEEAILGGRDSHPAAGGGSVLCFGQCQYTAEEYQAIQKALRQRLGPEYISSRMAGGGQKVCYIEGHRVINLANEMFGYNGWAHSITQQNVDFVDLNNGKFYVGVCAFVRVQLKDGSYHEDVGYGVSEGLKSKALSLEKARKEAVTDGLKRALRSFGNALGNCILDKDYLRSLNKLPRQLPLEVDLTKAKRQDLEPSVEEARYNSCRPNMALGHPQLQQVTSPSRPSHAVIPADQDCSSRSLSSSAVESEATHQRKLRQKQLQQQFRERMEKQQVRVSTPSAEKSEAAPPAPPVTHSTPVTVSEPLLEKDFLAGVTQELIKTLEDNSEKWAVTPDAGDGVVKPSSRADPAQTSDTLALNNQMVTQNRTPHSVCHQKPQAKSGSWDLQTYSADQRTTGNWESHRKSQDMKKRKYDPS
FN deposit inh – inhibitors of fibronectin matrix deposition, primary screen, AH1F cells, Alexa488-fibronectin fluorescence, plate reader; 0.086% of 350,000 active; AH1F fibroblasts, overnight; inhibition, % at 12.6 µM;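 active = mean inhibition across replicates of 30% or more, regardless of how many single replicates reach that level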;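 note: positive control wells lacked labelled fibronectin entirely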
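Material: AH1F fibroblasts assembling fluorescent fibronectin matrix; amount: 10000 AH1F cells/well; medium: DMEM, 2% serum; reagent: Alexa488-fibronectin, 24 nM final in well; dosing: single compound dose, delivered by pin transfer; incubation: 1 h adhesion, overnight exposure; detection: fluorescence after three HBSS washes, excitation 485 nm, emission 525 nm; measure: fibronectin deposition inhibition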
CaV13 FRET inh – Disruptors of the CACNA1D IQ motif to Ca2+-dependent inactivation inhibitor domain association, primary screening, Förster resonance energy transfer in intact living …; HEK cells, CFP/YFP FRET ICDI-IQ, plate reader, 10 min; percent FRET-ratio fall versus neutral wells; inhibition, % at 12.3 µM; 0.098% of 340,000 active; AID 743397;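 active = mean replicate inhibition of at least 30% and at least 1% of replicates passing that level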;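 note: 0% = median of the neutral control wells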
RAD54 branch – inhibitors of human RAD54 branch migration, primary screen, biochemical, fluorescence, single point; DNA repair and recombination protein RAD54-like (Homo sapiens), Q92698; RAD54 Holliday junction branch migration, FAM/BHQ fluorescence; inhibition, % at 10.4 µM; 0.14% of 360,000 active; AID 602329, 2012;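 active = mean normalized replicate activity at least 40 and at least half of replicates scoring 40 or more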;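 note: 0% = median of neutral control wells and 100% = median of positive control wells; inhibitors cause a drop in the FAM fluorescence signal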
DNA binder FP – DNA-binding compounds via dye displacement, dose response, artefact control for RAD52 inhibitor project, biochemical, fluorescence polarization, cherry-pick; Salmon sperm DNA/acridine orange FP displacement; shares compounds with RAD52 inh; 8% of 1,000 active; AC50, µM;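 active = fitted half-maximal concentration for signal loss at or below twice the highest dose tested, in every separate run, actives reach about 64 µM in these data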
* marks the source's active call; other numbers are inactive results; i = inactive; ? = inconclusive; . = not tested or not shown; ! = a repeat was not active. This is a sample that favours compounds with a hit; in the whole collection about 0.7% have one here.

SMILES	N-glyco inh	RAD52 inh	FN deposit inh	CaV13 FRET inh	RAD54 branch	DNA binder FP
CO[C@@H]1CN(C)C(=O)c2ccc(NC(=O)c3cnccn3)cc2OC[C@H](C)N(C)C[C@H]1C	.	.	-15	.	2	.
OCCN1CCN(CC/C=C2/c3ccccc3Sc3ccc(C(F)(F)F)cc32)CC1	-5	58*	3	-5	8	i
CC(C)(C)NC(=O)C(Cc1ccccc1)NS(=O)(=O)c1ccc2c(c1)CCC(=O)N2 (stereo not drawn)	2	.	0	-4	2	.
COc1cc(NCCCCCCN)c2ncccc2c1OC	9	63*	.	-6	.	i
COc1ccc2c3c(n(C)c2c1)[C@@H](CO)N(C(=O)C1CCOCC1)CC31CCN(Cc2cccc(F)c2)CC1	.	8	.	.	.	.
CN(C)CCNc1ncnc2c1sc1nc(-c3ccccc3)c3c(c12)CCCC3	-12	70*	5	-2	7	i
O=C(C[C@H]1CC[C@H]2[C@@H](COC[C@@H](O)CN2S(=O)(=O)c2ccccc2)O1)NCc1ccc(-c2ccccc2)cc1	.	36	-8	.	-5	.
OC1CC2CCC(C1)N2CCCN1c2ccccc2Sc2ccc(Cl)cc21 (stereo not drawn)	-7	91*	7	-5	18	i
COc1ccc(-c2cc(CNc3nc(NCc4ccccc4OC)nc4ccsc34)on2)cc1	-1	61*	-10	-3	-2	i
C[C@@H]1CN([C@@H](C)CO)S(=O)(=O)c2ccc(C#CC3(O)CCCC3)cc2O[C@@H]1CN(C)C(=O)Cc1ccncc1	.	-22	6	.	-12	.
COc1ccc(S(=O)(=O)Nc2ccc3c(c2)n(C)c(=O)n3C)cc1OC	?	-4	-18	-7	-13	.
Cc1ccc(-c2ccc([C@H]3[C@H]4CN(S(=O)(=O)c5cccc(C)c5)CCCCN4[C@H]3CO)cc2)cc1	.	26	.	.	5	.
CCN(CC)CCNc1ccc(CO)c2oc3cc(Cl)ccc3c(=O)c12	35*	57*	3	-18	105*	i
C[C@@H]1CN([C@@H](C)CO)C(=O)Cc2cc(NC(=O)Nc3ccccc3)ccc2O[C@H]1CN(C)C(=O)Nc1ccc(C(F)(F)F)cc1	.	.	.	.	0	.
CCOc1cc(S(=O)(=O)NCCc2ccc(OC)c(OC)c2)c(OCC)cc1-n1cnnn1	1	.	-9	.	3	.
O=C(N/N=C/c1cccc([N+](=O)[O-])c1)c1cc[n+](CCO)cc1	-1	82*	-11	-2	18	i
CN(C)CCCNc1nc2cc(-c3cccc(C(F)(F)F)c3)sc2c(=O)n1C	-5	66*	-2	-6	28	?
COC(=O)C1=C(C)N(Cc2ccc(C(F)(F)F)cc2)C(=NCc2ccc(C(F)(F)F)cc2)NC1c1ccccc1 (stereo not drawn)	.	59*	-3	-7	.	i
CCOc1ccc2c(C)nc(NC3=NC(C)(C)C=C(C)N3)nc2c1	-1	91*	-6	-5	39	i
C[C@H]1CN([C@@H](C)CO)C(=O)c2cc(NC(=O)NC3CCCCC3)ccc2O[C@H]1CN(C)Cc1ccc(-c2ccccc2)cc1	.	-1	.	.	3	.
Cc1ccc[n+](CC(=O)Nc2ccc(N(C)C)cc2)c1	1	78*	-1	-1	-6	i
COc1ccc(-n2c(-c3ccc(Cl)cc3)c[n+]3c2CCc2ccccc2-3)cc1	4	21	-12	-8	.	.
CCN(CC)CCNc1nc(-c2cccs2)c(CC(=O)O)s1	1	88*	-1	-2	-2	i
OCCN1CCN(CC/C=C2/c3ccccc3CSc3ccccc32)CC1	-2	18	-11	-4	-6	.
CCN(CC)CCN(C(=O)c1ccc(C(=O)c2ccccc2)cc1)c1nc2c(OC)cccc2s1	1	61*	.	.	12	i
O=C(NCCCN1CCCC1)c1ccc2c(c1)N(Cc1cccc(Cl)c1)C(=O)c1ccccc1S2=O (stereo not drawn)	-8	67*	-5	-2	4	i
